pIC50: −log10 of the molar value. ≈ marks a conversion by molar mass, not a printed value.
Columns and labels:
[1] = molecular target: Vascular endothelial growth factor receptor 2 (Homo sapiens, UniProt P35968); test: Inhibition of GST tagged VEGFR2 expressed in Sf9 cells
Procedure, shortened: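 GST-fused VEGFR2 catalytic domain, baculovirus-expressed in Sf9 cells (MOI 0.1), glutathione-agarose purified; 5 nM enzyme preincubated with inhibitor and Mg-ATP on ice 4 min, then reacted on immobilized poly(Glu4,Tyr) at 30 °C for 10 min in 60 mM Hepes pH 7.5, MgCl2/MnCl2; ATP 0.6 (2× Km); Eu anti-phosphotyrosine TR-fluorescence; seven concentrations in triplicate, four-parameter IC50 fit.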

[2] = molecular target: T1, Hepatocyte growth factor receptor (Homo sapiens, UniProt P08581); test: Inhibition of GST tagged c-Met expressed in High Five cells
Target sequence in this assay (P08581 whole entry): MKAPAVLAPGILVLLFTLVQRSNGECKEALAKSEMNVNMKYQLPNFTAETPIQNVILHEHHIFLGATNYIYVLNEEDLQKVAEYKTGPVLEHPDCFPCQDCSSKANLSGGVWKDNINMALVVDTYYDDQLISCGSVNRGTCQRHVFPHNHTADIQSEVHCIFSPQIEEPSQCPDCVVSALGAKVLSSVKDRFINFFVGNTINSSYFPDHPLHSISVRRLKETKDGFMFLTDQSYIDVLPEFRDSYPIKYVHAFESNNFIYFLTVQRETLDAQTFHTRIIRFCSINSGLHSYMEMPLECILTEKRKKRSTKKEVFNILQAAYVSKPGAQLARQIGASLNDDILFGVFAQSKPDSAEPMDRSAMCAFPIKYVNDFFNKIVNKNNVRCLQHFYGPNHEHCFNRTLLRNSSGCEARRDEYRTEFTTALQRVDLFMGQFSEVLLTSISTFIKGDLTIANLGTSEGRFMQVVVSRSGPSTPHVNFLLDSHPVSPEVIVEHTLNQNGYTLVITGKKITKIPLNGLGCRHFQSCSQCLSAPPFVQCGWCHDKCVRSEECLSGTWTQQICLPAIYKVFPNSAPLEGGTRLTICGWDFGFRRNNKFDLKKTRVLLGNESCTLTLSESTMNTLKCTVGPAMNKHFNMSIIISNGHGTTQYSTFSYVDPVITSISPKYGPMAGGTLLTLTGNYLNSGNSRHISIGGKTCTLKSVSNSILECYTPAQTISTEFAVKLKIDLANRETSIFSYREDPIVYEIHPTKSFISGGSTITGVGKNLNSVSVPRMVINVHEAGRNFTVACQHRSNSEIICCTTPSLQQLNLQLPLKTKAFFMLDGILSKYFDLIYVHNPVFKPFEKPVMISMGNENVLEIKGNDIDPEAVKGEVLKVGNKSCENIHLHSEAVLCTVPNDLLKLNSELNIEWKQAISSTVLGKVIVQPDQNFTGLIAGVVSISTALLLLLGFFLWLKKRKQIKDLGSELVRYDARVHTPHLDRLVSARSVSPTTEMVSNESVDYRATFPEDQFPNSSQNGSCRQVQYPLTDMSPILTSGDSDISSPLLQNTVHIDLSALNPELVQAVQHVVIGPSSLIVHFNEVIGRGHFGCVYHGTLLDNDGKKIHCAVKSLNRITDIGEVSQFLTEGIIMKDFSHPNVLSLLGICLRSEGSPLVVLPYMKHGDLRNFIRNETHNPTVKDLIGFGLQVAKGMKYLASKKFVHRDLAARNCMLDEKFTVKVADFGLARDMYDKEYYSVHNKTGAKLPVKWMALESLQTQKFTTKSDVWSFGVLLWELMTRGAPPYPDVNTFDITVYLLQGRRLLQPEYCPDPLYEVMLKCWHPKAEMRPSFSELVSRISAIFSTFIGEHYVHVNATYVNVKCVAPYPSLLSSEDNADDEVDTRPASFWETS

[3] = Solubility of compound; format: physicochemical
[4] = molecular target: T1, Hepatocyte growth factor receptor; test: Inhibition of TPR-Met fusion protein assessed as Y1230-34-35 phosphorylation
Target sequence in this assay (P08581 25-1390 limits assumed): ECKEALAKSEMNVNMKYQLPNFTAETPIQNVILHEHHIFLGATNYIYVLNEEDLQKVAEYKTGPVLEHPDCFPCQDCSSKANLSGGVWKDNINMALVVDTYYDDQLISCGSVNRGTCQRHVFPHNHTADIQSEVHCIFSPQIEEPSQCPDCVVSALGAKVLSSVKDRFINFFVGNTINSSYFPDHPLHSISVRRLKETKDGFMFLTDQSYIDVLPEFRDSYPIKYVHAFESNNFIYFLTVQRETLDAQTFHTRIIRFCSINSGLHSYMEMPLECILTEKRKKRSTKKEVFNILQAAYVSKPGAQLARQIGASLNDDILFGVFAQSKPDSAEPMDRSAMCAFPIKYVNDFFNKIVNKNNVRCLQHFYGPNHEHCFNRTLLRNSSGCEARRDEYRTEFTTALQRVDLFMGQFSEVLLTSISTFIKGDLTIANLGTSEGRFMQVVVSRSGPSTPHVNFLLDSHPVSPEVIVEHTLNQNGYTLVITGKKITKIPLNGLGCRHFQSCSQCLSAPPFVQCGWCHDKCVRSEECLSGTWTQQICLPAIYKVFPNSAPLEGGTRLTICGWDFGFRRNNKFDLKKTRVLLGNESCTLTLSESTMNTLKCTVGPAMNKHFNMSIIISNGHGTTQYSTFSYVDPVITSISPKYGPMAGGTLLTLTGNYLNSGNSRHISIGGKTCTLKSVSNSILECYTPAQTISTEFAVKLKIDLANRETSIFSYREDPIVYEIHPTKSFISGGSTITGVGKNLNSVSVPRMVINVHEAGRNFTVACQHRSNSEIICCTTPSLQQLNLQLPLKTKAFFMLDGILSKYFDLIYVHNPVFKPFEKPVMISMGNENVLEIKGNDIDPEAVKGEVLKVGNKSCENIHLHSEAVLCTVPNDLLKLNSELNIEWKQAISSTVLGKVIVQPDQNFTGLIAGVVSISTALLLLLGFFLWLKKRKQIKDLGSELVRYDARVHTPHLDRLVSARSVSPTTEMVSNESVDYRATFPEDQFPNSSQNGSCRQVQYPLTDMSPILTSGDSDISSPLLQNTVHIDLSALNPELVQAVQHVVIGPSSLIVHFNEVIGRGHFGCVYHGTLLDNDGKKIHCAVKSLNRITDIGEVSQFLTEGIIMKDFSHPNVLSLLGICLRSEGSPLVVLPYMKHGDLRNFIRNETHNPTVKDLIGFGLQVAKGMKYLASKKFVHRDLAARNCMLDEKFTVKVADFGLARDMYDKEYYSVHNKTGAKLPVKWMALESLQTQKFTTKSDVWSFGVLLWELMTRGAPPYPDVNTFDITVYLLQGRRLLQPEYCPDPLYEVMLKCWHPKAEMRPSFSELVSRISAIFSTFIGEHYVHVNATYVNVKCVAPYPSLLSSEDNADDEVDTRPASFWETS

Chain of Vascular endothelial growth factor receptor 2 (P35968 whole entry, the tested form may be a part): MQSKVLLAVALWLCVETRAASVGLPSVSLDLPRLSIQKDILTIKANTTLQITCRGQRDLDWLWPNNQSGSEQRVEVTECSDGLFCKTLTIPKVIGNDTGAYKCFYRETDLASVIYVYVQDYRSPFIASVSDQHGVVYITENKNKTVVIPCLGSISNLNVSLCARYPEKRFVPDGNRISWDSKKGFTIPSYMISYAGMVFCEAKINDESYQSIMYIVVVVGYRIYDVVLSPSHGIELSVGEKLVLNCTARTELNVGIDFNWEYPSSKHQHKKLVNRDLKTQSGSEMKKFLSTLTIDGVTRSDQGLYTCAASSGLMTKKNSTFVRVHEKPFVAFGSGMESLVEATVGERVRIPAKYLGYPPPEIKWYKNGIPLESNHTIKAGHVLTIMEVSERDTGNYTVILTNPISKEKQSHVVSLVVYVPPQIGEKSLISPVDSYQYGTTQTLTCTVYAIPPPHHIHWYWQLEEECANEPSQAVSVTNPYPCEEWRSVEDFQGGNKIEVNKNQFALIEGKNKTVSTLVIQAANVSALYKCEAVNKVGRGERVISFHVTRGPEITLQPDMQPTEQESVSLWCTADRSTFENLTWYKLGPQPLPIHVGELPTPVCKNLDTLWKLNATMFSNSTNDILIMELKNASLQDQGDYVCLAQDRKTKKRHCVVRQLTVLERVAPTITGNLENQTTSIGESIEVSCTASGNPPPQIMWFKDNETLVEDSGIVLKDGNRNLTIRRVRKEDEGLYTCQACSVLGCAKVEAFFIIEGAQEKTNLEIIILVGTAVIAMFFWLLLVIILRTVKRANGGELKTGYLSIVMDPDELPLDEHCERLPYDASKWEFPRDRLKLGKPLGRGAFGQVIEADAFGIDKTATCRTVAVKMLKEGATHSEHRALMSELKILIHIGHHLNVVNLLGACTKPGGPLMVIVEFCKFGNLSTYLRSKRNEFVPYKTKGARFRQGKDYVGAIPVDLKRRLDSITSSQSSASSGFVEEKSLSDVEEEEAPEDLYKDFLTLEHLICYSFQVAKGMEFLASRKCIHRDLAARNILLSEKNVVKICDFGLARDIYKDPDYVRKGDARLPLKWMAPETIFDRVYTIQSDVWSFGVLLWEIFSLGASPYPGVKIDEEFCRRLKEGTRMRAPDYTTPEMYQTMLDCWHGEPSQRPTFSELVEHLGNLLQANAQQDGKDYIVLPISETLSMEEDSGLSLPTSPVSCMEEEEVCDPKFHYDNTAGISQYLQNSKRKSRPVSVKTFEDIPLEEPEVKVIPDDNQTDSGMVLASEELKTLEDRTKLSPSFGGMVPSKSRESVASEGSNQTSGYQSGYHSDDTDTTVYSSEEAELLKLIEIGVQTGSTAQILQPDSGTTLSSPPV

| SMILES | pIC50 [1] | pIC50 [2] | solubility [3] [µg/mL] | pIC50 [4] |
| --- | --- | --- | --- | --- |
| O=C(Cc1ccccc1)NC(=S)Nc1ccc(Oc2ccnc3cc(C(=O)c4ccco4)sc23)c(F)c1 | 6.90 | 6.89 | – | – |
| CC(O)c1cc2nccc(Oc3ccc(NC(=S)NC(=O)Cc4ccccc4)cc3F)c2s1 (configuration not stated) | 6.25 | – | – | – |
| Cn1ccnc1-c1cc2nccc(Oc3ccc(NC(=S)NC(=O)Cc4ccccc4)cc3F)c2s1 | 8.00 | – | 1.7 (≈ 3.28 µM) | – |
| Cn1ncnc1-c1cc2nccc(Oc3ccc(NC(=S)NC(=O)Cc4ccccc4)cc3F)c2s1 | 7.55 | 7.16 | – | 7.70 |
| O=C(Cc1ccccc1)NC(=S)Nc1ccc(Oc2ccnc3cc(C(=O)N4CCCC4)sc23)c(F)c1 | 8.05 | 7.27 | – | – |
| CNC(=O)c1cc2nccc(Oc3ccc(NC(=S)NC(=O)Cc4ccccc4)cc3F)c2s1 | 6.88 | – | – | – |
| COc1cc2nccc(Oc3ccc(NC(=S)NC(=O)Cc4ccccc4)cc3F)c2cc1OC | 7.49 | – | – | – |
| O=C(Cc1ccccc1)NC(=S)Nc1ccc(Oc2ccnc3cc(-c4nccs4)sc23)c(F)c1 | 7.77 | 7.19 | – | 7.55 |
| CN1CCN(C(=O)c2cc3nccc(Oc4ccc(NC(=S)NC(=O)Cc5ccccc5)cc4F)c3s2)CC1 | 6.46 | 6.71 | – | – |

Continued, values first:

| pIC50 [1] | pIC50 [2] | solubility [3] [µg/mL] | pIC50 [4] | SMILES |
| --- | --- | --- | --- | --- |
| 6.84 | 7.22 | – | – | O=C(Cc1ccccc1)NC(=S)Nc1ccc(Oc2ccnc3cc(-c4nncs4)sc23)c(F)c1 |
| 6.76 | 7.20 | – | 5.30 | O=C(Cc1ccccc1)NC(=S)Nc1ccc(Oc2ccnc3cc(-c4cncnc4)sc23)c(F)c1 |
| 7.60 | 7.62 | – | – | Cn1cc(-c2cc3nccc(Oc4ccc(NC(=S)NC(=O)Cc5ccccc5)cc4F)c3s2)cn1 |
| 6.89 | – | – | – | NC(=O)c1cc2nccc(Oc3ccc(NC(=S)NC(=O)Cc4ccccc4)cc3F)c2s1 |
| 6.23 | 7.13 | – | – | O=C(Cc1ccccc1)NC(=S)Nc1ccc(Oc2ccnc3cc(-c4ccoc4)sc23)c(F)c1 |
